Source: PubChem BioAssay (several laboratories)
This is a sample that favours compounds with a hit; in the whole collection about 2.1% have one here.
Scp-1 inhibitor: Scp-1 (human) phosphatase inhibition | Q9GZU7 | inhibition, % at 20 µM | AID 493091 | Recombinant Scp1, phosphopeptide, malachite green phosphate absorbance | hit rate 0.88% among 340,000;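 active = inhibition above about 50% at 20 µM, limit read from the data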
Target sequence (Q9GZU7 76-261 limits assumed): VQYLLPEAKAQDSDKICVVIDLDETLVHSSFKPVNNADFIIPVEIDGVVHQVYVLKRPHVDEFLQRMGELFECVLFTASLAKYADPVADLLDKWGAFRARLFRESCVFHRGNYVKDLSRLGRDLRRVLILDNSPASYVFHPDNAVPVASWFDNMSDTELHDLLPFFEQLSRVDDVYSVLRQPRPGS
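Assay system: SCP-1 catalytic fragment, aa 76-261 | Buffer or medium: Tris acetate buffer pH 5.5 with MgCl2 and Tween-20 | Compound: One concentration, 20 µM, with 1.0% DMSO | Also added: Phospho 17-mer peptide substrate | Signal: Absorbance at 630 nm | Incubation: 45 min enzyme reaction at room temperature | Measure: % inhibition of SCP-1 phosphate liberation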
SUMO1 PPI mod: SUMO1-SIM interaction modulation. hit rate 0.33% among 360,000. P63165. AID 602429. SUMO1 binding to a labelled peptide, TR-FRET, 1 h. inhibition, % at 20 µM; in the data active = inhibition above about 37%
LMPTP inh: LMPTP (human) inhibition | P24666 | recombinant LMPTP-A, OMFP fluorogenic substrate, fluorescence intensity | inhibition, % at 20 µM | hit rate 0.22% among 360,000 | AID 651560;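 active = compounds that cut the enzyme signal by at least half of the control window in the single-dose screen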
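Test system: LMPTP-A phosphatase enzyme. Amount: LMPTP-A at 0.625 nM final in the reaction. Reagent: OMFP substrate, 400 µM final. Times: 50 min at room temperature. Signal: endpoint fluorescence intensity from OMFP dephosphorylation. Read-out basis: % inhibition. Benchmarks: no-enzyme and uninhibited controls.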
GRK2 inh: inhibitors of human GRK2 displacing RNA aptamer; P25098; bead flow cytometry, FAM-aptamer displacement from GRK2; inhibition of aptamer binding, % at 10 µM; hit rate 0.59% among 330,000;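 active = inhibition of aptamer binding above 40%, roughly 3 SD of noise, on plates passing a quality check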;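 also: median bead fluorescence of bound FAM aptamer so fluorescent compounds give negative values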
DNMT1 inh: blocks human DNA methyltransferase DNMT1 | P26358 | DNMT1 molecular beacon, Hinp1I cleavage, fluorescence | inhibition (reported as % activation of signal), % at 10 µM | hit rate 0.83% among 360,000 | AID 588458; in the data active = inhibition above about 50%
STEP inh: blocks human striatal-enriched tyrosine phosphatase. P54829. hit rate 0.25% among 360,000. recombinant STEP, OMFP fluorogenic substrate, fluorescence. AID 588621. inhibition, % at 20 µM;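 active = inhibition at 20 µM, scaled per plate between control wells, above about 37%, limit read from the data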
Target sequence (P54829 whole entry, looked up): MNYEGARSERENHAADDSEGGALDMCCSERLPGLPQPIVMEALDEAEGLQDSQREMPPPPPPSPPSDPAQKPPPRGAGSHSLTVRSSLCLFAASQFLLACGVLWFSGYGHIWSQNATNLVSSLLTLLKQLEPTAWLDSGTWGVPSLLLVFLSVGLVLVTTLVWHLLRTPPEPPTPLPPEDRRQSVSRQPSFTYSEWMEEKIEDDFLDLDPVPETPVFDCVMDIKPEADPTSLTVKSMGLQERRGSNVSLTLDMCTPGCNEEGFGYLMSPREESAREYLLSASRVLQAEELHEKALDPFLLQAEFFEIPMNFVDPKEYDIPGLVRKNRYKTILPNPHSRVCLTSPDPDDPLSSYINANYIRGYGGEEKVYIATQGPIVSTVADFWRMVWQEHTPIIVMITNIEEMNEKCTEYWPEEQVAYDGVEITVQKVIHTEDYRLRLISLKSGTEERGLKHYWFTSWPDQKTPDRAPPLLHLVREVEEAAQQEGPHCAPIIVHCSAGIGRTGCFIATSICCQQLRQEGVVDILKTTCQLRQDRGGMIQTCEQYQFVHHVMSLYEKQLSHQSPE
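Assay system: isolated STEP enzyme / Timing: 20 min at room temperature, dark / Doses: 20 µM, 1% DMSO / Technique: fluorescence intensity, excitation 480 nm, emission 540 nm / Reagent: fluorogenic phosphatase substrate OMFP at 25 µM final / Measure: percent inhibition scaled to no-enzyme and uninhibited-enzyme controls, plate-pattern corrected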
GRK2 inh confirm: human GRK2 inhibition confirmation, cherry pick 1. shares compounds with GRK2 inh. bead-bound GRK2, FAM-aptamer displacement, flow cytometry. aptamer displacement, % at 10 µM. hit rate 4% among 2,000. AID 504451;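 active = aptamer displacement above 40%, near three times the noise of non-fluorescent compounds, on plates passing quality checks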;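 also: negative values mostly reflect intrinsic compound fluorescence rather than true enhancement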
Aptamer quench SP: aptamer fluorescence quenching in GRK2 counter-screen | shares compounds with GRK2 inh | Carboxyfluorescein RNA aptamer on beads, flow cytometry quenching; stronger effect = lower value | fluorescence response (% of DMSO), % at 10 µM | 2,000 tested, under 10 active;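 active = compounds that quench the bead-bound fluorescent RNA probe, cutting fluorescence to under half of the solvent control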;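 also: counterscreen run without GRK2 so only probe quenching by compound is measured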
GRK2 confirm 2: human GRK2 inhibition confirmation, cherry pick 2. shares compounds with GRK2 inh. AID 504782. bead-bound GRK2, FAM-aptamer displacement, flow cytometry. 360 tested, under 10 active. inhibition of aptamer binding, % at 10 µM;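 active = inhibition of aptamer binding above 40%, about triple the noise seen with nonglowing compounds, on plates passing quality control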;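 also: negative values mostly come from compounds that fluoresce themselves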
FAM quench CP2: quenches fluorescent RNA aptamer, GRK2 hit artifact. carboxyfluorescein RNA aptamer beads, flow cytometry quenching; stronger effect = lower value. AID 588494. shares compounds with GRK2 inh. fluorescence response vs DMSO, % at 10 µM. 360 tested, under 10 active;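 active = response vs DMSO under 50%, meaning signal dropped by over half, treated as fluorescence quencher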;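 also: labelled aptamer on streptavidin beads without GRK2 as a quench counter-screen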
Large screens that a line does not name were inactive (follow-up assays come after a bar, where shown).

Cc1ccc(O)c(C(=O)c2cnc3c(c2)CN(CCC(C)C)C(=O)N3)c1	GRK2 inh 43 | GRK2 inh confirm inactive | Aptamer quench SP inactive
O=C(CCN1C(=O)C2CCCCC2C1=O)Nc1nc2c(F)cc(F)cc2s1 (stereo not given)	none
Cc1cccn2c(=O)c3cc(C(=O)NCc4ccc(F)cc4)c(=N)n(CC4CCCO4)c3nc12 (stereo not given)	none
Cc1nc2ccccc2c(=O)n1Nc1cccc(Cl)c1	none
CCOc1ccc(C(=O)Nc2ccc(NC(=O)c3cccs3)cc2)cc1[N+](=O)[O-]	none
COc1ccc(N(C(=O)c2ccco2)S(=O)(=O)c2cccs2)cc1	GRK2 inh 98.0 | GRK2 inh confirm inactive | Aptamer quench SP inactive
Cc1cc(C)c(NC(=S)N(CCN(C)C)Cc2cccs2)c(C)c1	none
Cc1csc(N2CCCC2=O)n1	none
COc1ccccc1NC(=O)Nc1ccc(NC(=O)c2ccccc2O)cc1	GRK2 inh 92.0 | GRK2 inh confirm inactive | Aptamer quench SP inactive
COc1ccc(-n2c3nc4ccccc4nc3c3c(=N)oc(C)nc32)cc1	GRK2 inh 86.0 | GRK2 confirm 2 inactive | FAM quench CP2 inactive
COc1ccc(C=NNc2ccc([N+](=O)[O-])cc2S(=O)(=O)Nc2ccccc2C(=O)O)cc1OC	none
CCCCNC(=O)c1ccccc1SCC(=O)NC1CCCCCCC1	GRK2 inh 61.0 | GRK2 inh confirm inactive | Aptamer quench SP inactive
O=C(c1ccccc1F)N1CCCC(N2CCN(Cc3ccc4c(c3)OCO4)CC2)C1 (stereo not given)	none (no result: Scp-1 inhibitor, GRK2 inh)
O=C1CC(C(=O)O)S/C(=N\N=C\c2ccc(Br)cc2)N1 (stereo not given)	none
COc1cc(/C=C/C(=O)Nc2ccc3nc4n(c(=O)c3c2)CCCC4)cc(OC)c1OC	GRK2 inh 92.0 | GRK2 inh confirm inactive | Aptamer quench SP inactive
CC(C)(C(=O)c1ccccc1)/[N+]([O-])=C/c1ccc(Br)cc1	GRK2 inh 60 | GRK2 inh confirm inactive | Aptamer quench SP inactive
O=C1/C(=C/C=C/c2ccco2)SC(=S)N1NS(=O)(=O)c1ccccc1	Scp-1 inhibitor 82.2, SUMO1 PPI mod 112.2, LMPTP inh 61.5, GRK2 inh 95.0, DNMT1 inh 86.9, STEP inh 42.6 | GRK2 inh confirm inactive | Aptamer quench SP inactive
O=C(CCC1CCCN(C(=O)CCN2CCCCC2=O)C1)NCc1ccccc1F (stereo not given)	none | GRK2 inh confirm inactive | Aptamer quench SP inactive
O=Cc1c(NCc2ccc(Cl)cc2)c2ccccc2[nH]c1=O	GRK2 inh 100.0 | GRK2 inh confirm inactive | Aptamer quench SP inactive
Cc1nc(CSc2nsc(/C=C/N(C)C)c2C#N)cs1	none (no result: GRK2 inh)
C=CCn1c(COc2ccccc2-c2ccccc2)nnc1SCC(=O)NC(=O)NCc1ccco1	none
C[C@@H](NC(=O)c1ncn2c1c(=O)[nH]c1cccnc12)c1ccccc1	none (no result: Scp-1 inhibitor, GRK2 inh)
N#Cc1cc2c(nc1SCC(=O)Nc1sc3c(c1C#N)CCC3)CCC2	none
CC(c1ccccc1)N1CCC(CNC(=S)Nc2cccc(Cl)c2)C1 (stereo not given)	none
CCCn1c2ccccc2c2cn[nH]c(=O)c21	none | GRK2 inh confirm inactive | Aptamer quench SP inactive
CC12CCC(C(NC(=S)NN)C1=O)C2(C)C (stereo not given)	none (no result: GRK2 inh)
COc1ccc(NC(=S)N(CCCN2CCN(C)CC2)Cc2cccs2)cc1	none
O=C1c2cccc3c([N+](=O)[O-])ccc(c23)C(=O)N1O	Scp-1 inhibitor 83.0, GRK2 inh 56.0, DNMT1 inh 71.3 | GRK2 inh confirm inactive | Aptamer quench SP inactive
CCn1c(SCC(=O)N/N=C/C=C/c2ccco2)nnc1-c1ccccc1	none
O=C(C1CCCC1)N1CCN(S(=O)(=O)c2cccc(Cl)c2Cl)CC1	GRK2 inh 68.0 | GRK2 inh confirm inactive | Aptamer quench SP inactive
Cc1ccc(CNC(=O)C2CCCN(S(=O)(=O)c3ccc(-n4cnnn4)cc3)C2)cc1 (stereo not given)	none | GRK2 inh confirm inactive | Aptamer quench SP inactive
Cc1ccc(NC(=O)c2cc(-c3ccc(C)o3)nc3ccccc23)cc1	none
O=C1OCc2ccc([N+](=O)[O-])cc21	none (no result: GRK2 inh)
COc1ccccc1NC(=O)c1ccccc1C(=O)Nc1ccccc1OC	GRK2 inh 54.0 | GRK2 confirm 2 inactive | FAM quench CP2 inactive
CS(=O)(=O)Oc1ccc2c(c1)O/C(=C\C=C\c1ccccc1)C2=O	GRK2 inh 49.0 | GRK2 inh confirm inactive | Aptamer quench SP inactive
Cc1ccc(S(=O)(=O)/N=C2/NC(=O)/C(=C\c3ccco3)S2)cc1	none
CC1=C(C(=O)N(C(C)C)C(C)C)CC(CC(=O)NCc2cccs2)C(=O)N1CCCN1CCCC1=O (stereo not given)	none (no result: Scp-1 inhibitor, GRK2 inh)
CCCC(C)NC(=O)c1ccc(F)cc1 (stereo not given)	none
Cc1ccc(NC(=O)CSc2nc(N)cc(=O)[nH]2)cc1S(=O)(=O)N1CCOCC1	none
OC1(c2cccc(C(F)(F)F)c2)CCN(Cc2nnnn2Cc2ccccc2)CC1	GRK2 inh 93.0 | GRK2 inh confirm inactive | Aptamer quench SP inactive
Cc1c(/C=C2\SC(=Nc3cccc(C(=O)O)c3)NC2=O)c2ccccc2n1C	GRK2 inh 64.0 | GRK2 inh confirm inactive | Aptamer quench SP inactive
COC(=O)c1ccc(N2CCc3ccccc32)c([N+](=O)[O-])c1	GRK2 inh 52.0 | GRK2 inh confirm inactive | Aptamer quench SP inactive
O=C1NC(=O)/C(=C/c2ccco2)N1	none
Cc1ccc(NC(=O)Cn2nc(C)c(S(=O)(=O)N(C)C)c2C)cc1C	none
CCOC(=O)CC(NC(=O)Cc1ccc(F)cc1)c1ccccc1Cl (stereo not given)	none
O=C1CC(=O)N(Cc2ccco2)C(=S)N1	Scp-1 inhibitor 92.5, SUMO1 PPI mod 68.7, LMPTP inh 50.6, GRK2 inh 68.0, DNMT1 inh 110.7, STEP inh 82.9 | GRK2 inh confirm inactive | Aptamer quench SP inactive
CC(=O)OC[C@]12CC[C@H]3[C@@](C)(CC[C@H]4C(C)(C)CCC[C@]34C)[C@@H]1C[C@H](C1=CC(=O)O[C@@H]1OC(C)=O)O2	none (no result: Scp-1 inhibitor, SUMO1 PPI mod, LMPTP inh, DNMT1 inh, STEP inh)
